Screens: PubChem BioAssay, Johns Hopkins Ion Channel Center
Compounds with a hit are over-represented: about 4.1% of the library has one in this group of screens.
RGS4 act – RGS4 potentiators or activators, primary screen, cell-based, HEK293 M3R inducible RGS4, calcium flux; carbachol calcium flux Fluo4; stronger effect = lower value; B-score at 10 µM; 310,000 compounds, 0.92% hits; AID 463111, 2010;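 active means B-score of the integrated calcium signal more than 4 SD below the library mean, with starting fluorescence not abnormally high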;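 further: negative B-score means reduced calcium response which marks RGS4 activation or potentiation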
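Detection: kinetic calcium fluorescence imaging with Fluo4-AM dye, 2 µM / Material: HEK293 cells with stable M3R and inducible RGS4 / Schedule: recording 10 s baseline at 1 Hz, 100 s post-agonist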
MrgX1 antagonist – antagonists of human MrgX1 receptor, primary screen, HEK293 cells, Fluo-4 calcium flux. Mas-related G-protein coupled receptor member X1 (Homo sapiens), Q96LB2. BAM8-22 antagonism; stronger effect = lower value. B-score at 10 µM. 310,000 compounds, 1.3% hits. AID 588676, 2011;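 active means calcium-response B-score plate-corrected more than 3 library SD below zero, starting fluorescence within 5 deviations, no agonist response on first addition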;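 further: peak minus trough fluorescence over baseline after final BAM8-22 challenge near maximal dose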
Target sequence (Q96LB2 whole entry, looked up): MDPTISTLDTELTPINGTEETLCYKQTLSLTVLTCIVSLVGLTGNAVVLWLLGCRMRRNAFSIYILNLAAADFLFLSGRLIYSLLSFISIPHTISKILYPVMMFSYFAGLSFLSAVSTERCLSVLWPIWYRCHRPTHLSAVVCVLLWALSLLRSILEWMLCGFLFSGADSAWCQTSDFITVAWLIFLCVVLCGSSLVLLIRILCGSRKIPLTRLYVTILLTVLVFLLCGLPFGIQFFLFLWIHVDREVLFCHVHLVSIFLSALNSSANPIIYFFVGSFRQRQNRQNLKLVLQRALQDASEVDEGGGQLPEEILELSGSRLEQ
Kir21 inh – inhibitors of mouse Kir2.1 inward-rectifier potassium channel; HEK293-Kir2.1, FluxOR thallium flux fluorescence; stronger effect = lower value; B-score at 10 µM; 310,000 compounds, 0.85% hits; AID 1672, 2009;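 active means fluorescence ratio B-score at or below minus 3 SD of library scores, with starting-brightness B-score within 2 SD, cut at about -4.2 in these data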;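 further: channel flux triggered by added potassium and thallium sulfate stimulus; B-score of peak minus minimum fluorescence over baseline after thallium stimulus; more negative B-score means stronger Kir2.1 block with less thallium influx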
RGS4 inh – RGS4 inhibitors, primary screen, cell-based, HEK293 M3R inducible RGS4, calcium flux | Regulator of G-protein signaling 4 (Homo sapiens), P49798 | Fluo-4 calcium flux; stronger effect = higher value; triggered by carbachol at its EC20 | B-score at 10 µM | 310,000 compounds, 0.45% hits | AID 463165, 2010;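 active means B-score, a plate-corrected calcium signal, over three deviations above library mean, with baseline fluorescence within five deviations of library mean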;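 further: RGS4 expression induced by doxycycline in cells with stable M3 receptor; B-score is computed from the integrated fluorescence ratio over baseline after carbachol; higher B-score means a larger calcium signal and so more RGS4 inhibition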
Target sequence (P49798 whole entry, looked up): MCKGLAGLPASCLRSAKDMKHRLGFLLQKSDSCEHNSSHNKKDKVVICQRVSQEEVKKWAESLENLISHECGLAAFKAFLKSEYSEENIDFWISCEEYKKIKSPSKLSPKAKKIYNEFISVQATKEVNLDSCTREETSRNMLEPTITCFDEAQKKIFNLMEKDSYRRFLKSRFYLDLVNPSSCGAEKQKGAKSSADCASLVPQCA
MrgX1 allo act – positive allosteric modulators of MrgX1, primary screen, HEK293 cells, Fluo-4 calcium flux | Mas-related G-protein coupled receptor member X1 (Homo sapiens), Q96LB2 | FDSS; stronger effect = higher value | B-score at 10 µM | 310,000 compounds, 0.63% hits;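 active means plate-corrected calcium response at least 3 library SD above typical, normal starting fluorescence, not activating the receptor alone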;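 further: compound read alongside a low EC10 to EC30 dose of BAM8-22 agonist; peak minus trough fluorescence over baseline measured at the second addition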
MrgX1 agonist – agonists of human MrgX1 receptor, primary screen, HEK293 cells, Fluo-4 calcium flux. Mas-related G-protein coupled receptor member X1 (Homo sapiens), Q96LB2. Fluo-4 calcium fluorescence, agonist mode; stronger effect = higher value. B-score at 10 µM. 310,000 compounds, 0.44% hits. AID 588627, 2011;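 active means calcium response B-score plate-corrected fluorescence ratio at least 3 library SD, with starting fluorescence B-score inside 5 SD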
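Material: HEK293 cells stably expressing human MrgX1 receptor | Quantity: 15,000 cells per well | Times: Cells plated overnight, dye loaded 0.5 h 37 °C, 0.5 h room temperature | Measured by: Kinetic Fluo-4 NW fluorescence of intracellular calcium | Control set: Positive and negative controls per plate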
* = called active by the depositor.

How did Cc1ccc2c(c1)CC1(CN2C)C(=O)NC(=O)N(c2ccccc2C)C1=O (stereo not given) do in these assays?
RGS4 act: inactive; MrgX1 antagonist: -8.5*; Kir21 inh: 0.95; RGS4 inh: inactive; MrgX1 allo act: inactive; MrgX1 agonist: inactive

Results for CCOc1ccccc1N=C1SCCCN1C ?
RGS4 act: inactive; MrgX1 antagonist: inactive; Kir21 inh: -1.6; RGS4 inh: inactive; MrgX1 allo act: inactive; MrgX1 agonist: inactive

Results for C=C(C)[C@@]12OC3(c4ccccc4)O[C@@H]1C1[C@@H]4O[C@]4(CO)[C@@H](O)[C@]4(O)C(=O)C(C)=C[C@H]4[C@@]1(O3)[C@H](C)[C@H]2OC(=O)/C=C/C=C/c1ccccc1 (stereo not given in full) ?
RGS4 act: -8.6*; MrgX1 antagonist: inactive; Kir21 inh: 1.3; RGS4 inh: inactive; MrgX1 allo act: inactive; MrgX1 agonist: inactive

What do the screens show for `Cc1cccc(N2C(=O)NC(=O)/C(=C/c3cc4c(cc3[N+](=O)[O-])OCO4)C2=O)c1`?
RGS4 act: inactive; MrgX1 antagonist: inactive; Kir21 inh: -3.3; RGS4 inh: inactive; MrgX1 allo act: inactive; MrgX1 agonist: inactive

Results for COc1ccccc1N1CCN(Cc2ccc(SC)cc2)CC1 ?
RGS4 act: inactive; MrgX1 antagonist: inactive; Kir21 inh: -0.1; RGS4 inh: inactive; MrgX1 allo act: inactive; MrgX1 agonist: inactive

Results for Cc1ccccc1CCNCc1ccc(Br)cc1 ?
RGS4 act: inactive; MrgX1 antagonist: inactive; Kir21 inh: -9.6*; RGS4 inh: inactive; MrgX1 allo act: inactive; MrgX1 agonist: inactive

How did COc1ccc(-c2cc(=NCCCCCC(=O)O)c3cc(C)ccc3o2)cc1 do in these assays?
RGS4 act: inactive; Kir21 inh: -0.06; RGS4 inh: inactive

Results for COc1cccc(CN2CCN(C(=O)Cc3ccccc3OC)CC2)c1 ?
RGS4 act: inactive; MrgX1 antagonist: inactive; Kir21 inh: 1.5; RGS4 inh: inactive; MrgX1 allo act: inactive; MrgX1 agonist: inactive

How did CCOP(=S)(OCC)c1ccc(N(C)C)cc1 do in these assays?
RGS4 act: inactive; MrgX1 antagonist: inactive; Kir21 inh: -0.02; RGS4 inh: inactive; MrgX1 allo act: 10*; MrgX1 agonist: inactive

Results for CCN(CC)c1ccc(/C=C2/C(=O)NC(=O)N(CC3CCCO3)C2=O)cc1 (stereo not given) ?
RGS4 act: inactive; MrgX1 antagonist: -4.5*; Kir21 inh: 1.5; RGS4 inh: inactive; MrgX1 allo act: inactive; MrgX1 agonist: inactive

Results for CCOc1cccc(=NC2CCCCC2)c2c(C)n(C)c(C)c12 ?
RGS4 act: inactive; MrgX1 antagonist: -6*; Kir21 inh: -4; RGS4 inh: inactive; MrgX1 allo act: inactive; MrgX1 agonist: inactive

Results for O=c1c2ccccc2nc(-c2ccco2)n1-c1nccs1 ?
RGS4 act: inactive; MrgX1 antagonist: inactive; Kir21 inh: -0.13; RGS4 inh: inactive; MrgX1 allo act: inactive; MrgX1 agonist: inactive

Results for COc1ccc(CCNCc2ccccc2F)cc1OC ?
RGS4 act: inactive; MrgX1 antagonist: inactive; Kir21 inh: 1.9; RGS4 inh: inactive; MrgX1 allo act: inactive; MrgX1 agonist: inactive

Results for CCCCCn1c(=O)c(C(=O)Nc2ccccc2)c(O)c2ccccc21 ?
RGS4 act: inactive; MrgX1 antagonist: inactive; Kir21 inh: -0.71; RGS4 inh: inactive; MrgX1 allo act: inactive; MrgX1 agonist: inactive

How did CC1CCCC(C)N1/N=C/c1c[nH]c2ccc(Br)cc12 (stereo not given) do in these assays?
RGS4 act: inactive; MrgX1 antagonist: inactive; Kir21 inh: -4.3*; RGS4 inh: inactive; MrgX1 allo act: 12*; MrgX1 agonist: inactive

How did CN1CCc2c(C#N)c(Cl)nc(Cl)c2C1 do in these assays?
RGS4 act: inactive; MrgX1 antagonist: inactive; Kir21 inh: 0.08; RGS4 inh: inactive; MrgX1 allo act: inactive; MrgX1 agonist: inactive

What do the screens show for `CN1C(=O)C(=Cc2ccc(N3CCCCCC3)o2)C(=O)N(C)C1=S`?
MrgX1 antagonist: inactive; MrgX1 allo act: inactive; MrgX1 agonist: 29*

How did CC/C(=C\C=C\[C@@H]1C=C[C@@H]2CCC[C@H]2[C@@H]1C(=O)c1ccc[nH]1)[C@@H]1O[C@@H]([C@@H](C)C(=O)O)CC[C@@H]1C do in these assays?
RGS4 act: -8.2*; MrgX1 antagonist: inactive; Kir21 inh: -0.5; RGS4 inh: inactive; MrgX1 allo act: inactive; MrgX1 agonist: 35*

What do the screens show for `C[N+]1(CCC(C(N)=O)(c2ccccc2)c2ccccc2)CCCCC1`?
RGS4 act: -7*; MrgX1 antagonist: inactive; Kir21 inh: 0.97; RGS4 inh: inactive; MrgX1 allo act: inactive; MrgX1 agonist: inactive

How did CCOc1cccc(C2NCc3ccccc3-n3cccc32)c1O (stereo not given) do in these assays?
RGS4 act: inactive; MrgX1 antagonist: inactive; Kir21 inh: -0.34; RGS4 inh: inactive; MrgX1 allo act: inactive; MrgX1 agonist: inactive

Results for CN1CCC(c2c[nH]c3ccccc23)C1 (stereo not given) ?
RGS4 act: inactive; MrgX1 antagonist: inactive; Kir21 inh: -1.5; RGS4 inh: inactive; MrgX1 allo act: inactive; MrgX1 agonist: inactive

How did Cc1ccc(NP(=O)(Nc2ccc(C)cc2)Oc2ccccc2)cc1 do in these assays?
RGS4 act: inactive; MrgX1 antagonist: inactive; Kir21 inh: -0.35; RGS4 inh: inactive; MrgX1 allo act: inactive; MrgX1 agonist: inactive

What do the screens show for `Cc1ccccc1N1C(=O)/C(=C/c2ccco2)C(=O)NC1=S`?
RGS4 act: inactive; MrgX1 antagonist: inactive; Kir21 inh: 0.55; RGS4 inh: inactive; MrgX1 allo act: inactive; MrgX1 agonist: inactive

What do the screens show for `Cc1ccc(-c2cc(-c3ccccc3)cc(-c3ccccc3)[n+]2-c2ccccc2)cc1`?
RGS4 act: -7.6*; MrgX1 antagonist: inactive; Kir21 inh: -9.7*; RGS4 inh: inactive; MrgX1 allo act: inactive; MrgX1 agonist: 31*

Results for O=C1NC(c2cccnc2)Nc2sc3c(c21)CCCC3 (stereo not given) ?
RGS4 act: inactive; MrgX1 antagonist: inactive; Kir21 inh: 1.7; RGS4 inh: inactive; MrgX1 allo act: inactive; MrgX1 agonist: inactive
